We go through 1 compound from ChEMBL document CHEMBL1909618, “Non-steroidal dissociated glucocorticoid agonists: indoles as A-ring mimetics and function-regulating pharmacophores” (Bioorg Med Chem Lett, 2011).

Structures are written as SMILES.

Data set [1] concerns Mus musculus. In words: Toxicity in B10.R3 mouse collagen-induced arthritis model assessed as change in body weight at 30 mg/kg, po qd for 5 weeks relative to control. In kind it is organism-based. Further details: dose 30 mg/kg, route oral. As to conditions: in vivo, 840 h.
For data set [2], the system named is Mus musculus. Briefly: Toxicity in B10.R3 mouse collagen-induced arthritis model assessed as change in serum insulin level at 30 mg/kg, po qd for 5 weeks by ELISA relative to control. The arrangement: dose 30 mg/kg, route oral. Conditions: in vivo, 840 h. The data set is classed as organism-based. (In general: An ELISA detects its analyte on a solid surface through an enzyme-linked reagent.)

For data set [3], the target named is T1, Glucocorticoid receptor (Homo sapiens) (UniProt P04150).
T1 sequence (whole entry): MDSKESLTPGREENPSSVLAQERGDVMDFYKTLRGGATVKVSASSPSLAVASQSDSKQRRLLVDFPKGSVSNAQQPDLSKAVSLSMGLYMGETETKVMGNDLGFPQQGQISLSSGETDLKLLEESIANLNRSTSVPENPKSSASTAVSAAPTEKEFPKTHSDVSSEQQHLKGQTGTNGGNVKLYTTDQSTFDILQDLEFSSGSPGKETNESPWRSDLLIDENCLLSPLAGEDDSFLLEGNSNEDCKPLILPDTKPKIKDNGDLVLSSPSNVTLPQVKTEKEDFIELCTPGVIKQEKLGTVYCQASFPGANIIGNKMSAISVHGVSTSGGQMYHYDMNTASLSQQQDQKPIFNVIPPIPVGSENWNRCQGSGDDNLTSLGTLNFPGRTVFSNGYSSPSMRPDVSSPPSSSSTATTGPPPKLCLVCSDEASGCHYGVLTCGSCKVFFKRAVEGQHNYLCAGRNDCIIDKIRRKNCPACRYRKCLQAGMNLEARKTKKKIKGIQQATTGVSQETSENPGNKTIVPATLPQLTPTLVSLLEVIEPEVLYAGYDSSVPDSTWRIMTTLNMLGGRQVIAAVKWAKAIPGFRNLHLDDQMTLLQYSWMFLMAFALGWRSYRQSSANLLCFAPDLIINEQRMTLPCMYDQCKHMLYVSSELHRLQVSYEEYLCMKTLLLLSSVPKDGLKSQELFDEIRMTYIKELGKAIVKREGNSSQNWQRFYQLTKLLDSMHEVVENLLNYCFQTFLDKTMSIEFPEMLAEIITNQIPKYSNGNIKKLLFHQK
Briefly: Agonist activity at glucocorticoid receptor in human HeLa cells transfected with luciferase gene linked to MMTV promoter assessed as luciferase transactivation activity relative to Dexamethasone. The data set is classed as functional, cell-based. In short, it runs like this: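 HeLa cells stably carrying an MMTV-luciferase construct were exposed to compound for 6 h at 37 °C, 5% CO2. Cells were then lysed and luminescence read with a Steady-Glo reagent. EC50 and % maximal efficacy were reported.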

Data set [4] in a line: Oral bioavailability in B10.R3 mouse at 30 mg/kg. The data set is classed as ADME, organism-based. As to conditions: in vivo. Put shortly: (§1)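 Mouse PK: IV dose 1 mg/kg in PEG400/water (70:30); oral dose 30 mg/kg given as a suspension in 30% Cremophor. Values are the mean of 3 mice.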
Data set [5] relates to Mus musculus. Briefly: Toxicity in B10.R3 mouse collagen-induced arthritis model assessed as change in serum triglyceride level at 30 mg/kg, po qd for 5 weeks relative to control. The data set is classed as organism-based. Further details: dose 30 mg/kg, route oral. As to conditions: in vivo, 840 h. Put shortly: (§2)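 Arthritic B10.RIII CIA mice were dosed orally once daily for 5 weeks. At day 35 they were anesthetized with ketamine (50 mg/kg) and xylazine (15 mg/kg). Body fat was assessed by whole-body density scan. Serum triglycerides were measured by enzymatic kit (Wako L-Type TG-H) and free fatty acids by NEFA-C. Results are expressed as % change versus vehicle and compared by t-test.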

Data set [6] is described as follows: Volume of distribution at steady state in Sprague-Dawley rat at 2 mg/kg, iv. In kind it is ADME, organism-based. The arrangement: dose 2 mg/kg, route intravenous. As to conditions: in vivo, read-out: Vdss. Put shortly: (§3)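 Rat PK: IV dose 2 mg/kg in PEG400/water (70:30); oral dose 30 mg/kg in PEG400/H2O/Tween (80/18/2). Values are the mean of 3 rats.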
A short description of data set [7]: Clearance in Sprague-Dawley rat at 2 mg/kg, iv. The data set is classed as ADME, organism-based. Further details: dose 2 mg/kg, route intravenous. As to conditions: in vivo. In short, it runs like this: as §3
A short description of data set [8]: Cmax in Sprague-Dawley rat at 30 mg/kg, po. Conditions: in vivo. Further details: dose 30 mg/kg, route oral. In kind it is ADME, organism-based. In short, it runs like this:
as §3

Data set [9] has as its system Mus musculus. In words: Toxicity in B10.R3 mouse collagen-induced arthritis model assessed as change in body fat level at 30 mg/kg, po qd for 5 weeks relative to control. Further details: dose 30 mg/kg, route oral. As to conditions: in vivo, 840 h. In kind it is organism-based. In short, it runs like this: as §2
The next data set is filed under the species Homo sapiens. In words: Selectivity ratio of IC50 for human recombinant glucocorticoid receptor to IC50 for human recombinant mineralocorticoid receptor.
Data set [10] is described as follows: AUC (infinity) in Sprague-Dawley rat at 30 mg/kg, po. The data set is classed as ADME, organism-based. The arrangement: dose 30 mg/kg, route oral, time infinity. As to conditions: plasma. In short, it runs like this: as §3
The next data set concerns the target T2, Glucocorticoid receptor (Homo sapiens, UniProt P04150).
T2 sequence (P04150 whole entry): T1 sequence (whole entry)
In words: Agonist activity at glucocorticoid receptor in human HeLa cells transfected with luciferase gene linked to MMTV promoter assessed as luciferase transactivation activity. The data set is classed as functional, cell-based.

Data set [11] in a line: Half life in B10.R3 mouse at 1 mg/kg, iv. The data set is classed as ADME, organism-based. Further details: dose 1 mg/kg, route intravenous. Conditions: in vivo. Put shortly:
as §1

Data set [12] can be described thus: Half life in Sprague-Dawley rat at 2 mg/kg, iv. The data set is classed as ADME, organism-based. As to conditions: in vivo. The arrangement: dose 2 mg/kg, route intravenous. Put shortly: as §3
Data set [13] in a line: AUC (infinity) in B10.R3 mouse at 30 mg/kg, po. As to conditions: plasma. Further details: time infinity, dose 30 mg/kg, route oral. The data set is classed as ADME, organism-based. Put shortly:
as §1

In data set [14] the test system is Mus musculus. In words: Antiarthritic activity in B10.R3 mouse collagen-induced arthritis model assessed as AUC of disease progression inhibition at 30 mg/kg, po qd for 5 weeks. The data set is classed as functional. As to conditions: B10.R3, 840 h. In short, it runs like this: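 B10.RIII mice immunized with porcine type II collagen plus complete Freund's adjuvant were enrolled at the first signs of arthritis. They were dosed orally once daily for 5 weeks; vehicle was 30% Cremophor RH. All four paws were scored 1–4 (maximum 16 per animal). Disease-score AUCs from 10 mice per group were compared with vehicle by Mann–Whitney test.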

By bioavailability is commonly meant dose-corrected exposure relative to a reference, in per cent. What is called clearance is the volume of plasma or blood freed of the substance per unit of time. In general, Cmax refers to the maximum level reached in the sampled fluid or tissue. The term AUC(0-inf) denotes the area under the concentration-time curve extrapolated to infinity. Lower therefore signals less exposure. The term EC50 denotes the concentration giving half of the maximal effect. By half-life is commonly meant the time needed for the level to fall by half in the phase considered. What is called inhibition in vivo is the change of the read-out against control, counted positive when it falls. For `CC(C)(C[C@@](O)(Cc1cc2ccc(C#N)cc2[nH]1)C(F)(F)F)c1cc(S(C)(=O)=O)cc2c1OCC2`, the Activity in the data set with Mus musculus [1] is given as -8%; in the data set with Mus musculus [2] it was -29%; in the data set with Mus musculus [5], 11%; in the data set with Mus musculus [9], 6%. Also, the Efficacy in data set [3] is 10%. Further, in data set [4], the bioavailability stood at 26%. The Vd in [6] was found to be 7.7 L/kg. Also, the clearance in data set [7] is 51 mL/min/kg. The peak level in data set [8] (Cmax) was 955 ng/mL. The Ratio IC50 in the data set filed under Homo sapiens amounted to 100. In addition, the AUC(0-inf) was found to be 4850 ng·h/mL in data set [10] and 32700 ng·h/mL in data set [13]. Also, the EC50 on Glucocorticoid receptor was above 2000 nM. Also, the half-life is 150 min in data set [11] and 102 min in [12]. In addition, in the data set on Mus musculus [14], the inhibition in vivo at 30 mg/kg stood at 45%.
